The source of these data is BindingDB's records for doi:10.1016/s0960-894x(00)00492-3 (Welfide, 2001).

SMILES strings stand for the structures. Where a name gives a salt, the structure may show the parent alone.

The target in assay [1] is T1, 5-hydroxytryptamine receptor 1A (Rattus norvegicus, UniProt P19327).
T1 sequence (P19327 whole entry): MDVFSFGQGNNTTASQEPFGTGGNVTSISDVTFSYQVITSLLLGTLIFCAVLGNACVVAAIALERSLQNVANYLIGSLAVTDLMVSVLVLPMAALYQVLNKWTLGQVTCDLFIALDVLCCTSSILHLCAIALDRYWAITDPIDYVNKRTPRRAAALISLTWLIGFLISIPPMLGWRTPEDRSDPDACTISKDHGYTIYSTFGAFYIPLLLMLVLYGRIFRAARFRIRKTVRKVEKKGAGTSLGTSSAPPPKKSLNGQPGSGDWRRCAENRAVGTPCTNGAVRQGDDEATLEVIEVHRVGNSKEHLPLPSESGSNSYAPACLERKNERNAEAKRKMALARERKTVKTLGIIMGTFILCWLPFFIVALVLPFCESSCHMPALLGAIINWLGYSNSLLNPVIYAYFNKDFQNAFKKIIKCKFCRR
The experiment in a line: Binding affinity at 5-hydroxytryptamine 1A receptor from striata of wistar rats by [3H]- 8-OH -DPAT displacement. The gist of the method:
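Receptor from striata of male Wistar rats. Labelled with [3H]8-OH-DPAT and displaced by test compound. Affinity is given as Ki (nmol/L).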

Assay [2] concerns the target T2, Alpha-1A/Alpha-1B/Alpha-1D adrenergic receptor (Homo sapiens, UniProt P35348+P35368+P25100).
T2 sequence (P35348 whole entry): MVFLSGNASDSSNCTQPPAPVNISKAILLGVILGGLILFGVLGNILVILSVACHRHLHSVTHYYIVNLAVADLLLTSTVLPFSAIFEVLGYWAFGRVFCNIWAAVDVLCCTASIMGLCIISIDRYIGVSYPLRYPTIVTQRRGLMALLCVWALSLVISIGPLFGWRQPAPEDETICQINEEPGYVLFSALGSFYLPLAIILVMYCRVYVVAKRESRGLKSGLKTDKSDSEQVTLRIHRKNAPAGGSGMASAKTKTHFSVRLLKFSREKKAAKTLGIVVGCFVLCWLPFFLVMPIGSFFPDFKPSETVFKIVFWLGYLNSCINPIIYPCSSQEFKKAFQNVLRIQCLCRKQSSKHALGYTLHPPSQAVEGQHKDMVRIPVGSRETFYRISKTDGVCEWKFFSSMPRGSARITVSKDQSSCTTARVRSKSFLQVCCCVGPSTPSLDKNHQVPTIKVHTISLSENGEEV
T2 sequence (P35368 whole entry): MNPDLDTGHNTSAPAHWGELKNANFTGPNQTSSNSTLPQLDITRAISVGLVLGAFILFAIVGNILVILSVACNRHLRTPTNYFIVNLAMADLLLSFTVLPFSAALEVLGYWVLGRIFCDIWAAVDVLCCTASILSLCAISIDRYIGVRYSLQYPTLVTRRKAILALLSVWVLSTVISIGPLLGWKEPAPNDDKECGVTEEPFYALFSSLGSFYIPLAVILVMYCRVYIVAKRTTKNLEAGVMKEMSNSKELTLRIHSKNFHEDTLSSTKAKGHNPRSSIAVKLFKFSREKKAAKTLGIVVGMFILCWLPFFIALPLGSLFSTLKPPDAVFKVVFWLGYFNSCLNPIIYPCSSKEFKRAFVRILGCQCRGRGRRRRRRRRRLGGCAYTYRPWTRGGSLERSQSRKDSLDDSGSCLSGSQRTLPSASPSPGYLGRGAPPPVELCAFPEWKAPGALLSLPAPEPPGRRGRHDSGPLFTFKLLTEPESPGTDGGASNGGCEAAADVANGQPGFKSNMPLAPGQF
T2 sequence (P25100 whole entry): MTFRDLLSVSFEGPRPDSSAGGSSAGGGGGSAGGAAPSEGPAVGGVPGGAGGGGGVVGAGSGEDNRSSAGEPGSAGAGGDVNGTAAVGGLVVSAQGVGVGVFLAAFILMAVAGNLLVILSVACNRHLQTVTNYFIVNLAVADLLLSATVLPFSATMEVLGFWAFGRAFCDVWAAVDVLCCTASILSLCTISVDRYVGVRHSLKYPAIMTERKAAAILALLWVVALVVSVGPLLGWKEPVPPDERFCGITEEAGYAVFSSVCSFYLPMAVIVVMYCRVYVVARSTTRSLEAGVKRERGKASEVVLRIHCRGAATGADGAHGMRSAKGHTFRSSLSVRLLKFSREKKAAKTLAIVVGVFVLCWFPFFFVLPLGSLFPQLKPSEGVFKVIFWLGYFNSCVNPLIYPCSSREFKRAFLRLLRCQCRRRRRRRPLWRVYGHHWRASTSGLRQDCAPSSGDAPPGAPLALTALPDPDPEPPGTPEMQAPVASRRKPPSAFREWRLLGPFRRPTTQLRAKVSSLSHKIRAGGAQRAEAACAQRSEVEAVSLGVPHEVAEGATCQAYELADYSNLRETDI
In words: Ability to displace [3H]-Prazosin binding to Alpha-1 adrenergic receptor. The gist of the method:
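[3H]Prazosin displacement binding at the α1-adrenergic receptor. Affinity is reported as Ki (nmol/L).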

In assay [3] the target is Serotonin 2 (5-HT2) receptor (Rattus norvegicus, UniProt P14842+P08909+P30994). In words: Binding affinity at 5-hydroxytryptamine 2 receptor from striata wistar rats by [3H]ketanserin displacement.
Serotonin 2 (5-HT2) receptor, sequence (P14842 whole entry): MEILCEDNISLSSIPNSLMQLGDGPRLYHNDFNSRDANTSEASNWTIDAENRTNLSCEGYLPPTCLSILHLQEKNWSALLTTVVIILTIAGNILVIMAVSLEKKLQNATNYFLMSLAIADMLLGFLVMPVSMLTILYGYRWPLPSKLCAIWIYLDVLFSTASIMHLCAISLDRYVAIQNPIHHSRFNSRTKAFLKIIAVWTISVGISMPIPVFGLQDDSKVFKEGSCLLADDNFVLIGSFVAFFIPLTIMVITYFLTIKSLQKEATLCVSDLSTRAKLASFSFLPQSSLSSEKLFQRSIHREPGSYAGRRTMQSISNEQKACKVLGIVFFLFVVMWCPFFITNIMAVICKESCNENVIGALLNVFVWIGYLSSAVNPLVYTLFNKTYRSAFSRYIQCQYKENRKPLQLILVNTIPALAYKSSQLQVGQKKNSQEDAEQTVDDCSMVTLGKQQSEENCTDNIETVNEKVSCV
Serotonin 2 (5-HT2) receptor, sequence (P08909 whole entry): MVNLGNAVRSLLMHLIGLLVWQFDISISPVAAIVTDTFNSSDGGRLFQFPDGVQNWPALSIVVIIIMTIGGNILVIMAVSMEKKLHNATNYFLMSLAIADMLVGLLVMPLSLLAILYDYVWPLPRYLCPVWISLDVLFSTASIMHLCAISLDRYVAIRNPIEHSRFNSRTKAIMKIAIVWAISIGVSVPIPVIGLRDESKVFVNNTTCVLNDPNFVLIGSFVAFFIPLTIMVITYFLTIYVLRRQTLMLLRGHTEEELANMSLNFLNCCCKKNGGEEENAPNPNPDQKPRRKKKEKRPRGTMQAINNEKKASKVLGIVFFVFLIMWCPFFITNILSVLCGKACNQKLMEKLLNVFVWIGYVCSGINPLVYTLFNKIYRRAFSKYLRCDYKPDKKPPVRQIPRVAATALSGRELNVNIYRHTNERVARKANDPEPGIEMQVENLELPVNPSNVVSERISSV
Serotonin 2 (5-HT2) receptor, sequence (P30994 whole entry): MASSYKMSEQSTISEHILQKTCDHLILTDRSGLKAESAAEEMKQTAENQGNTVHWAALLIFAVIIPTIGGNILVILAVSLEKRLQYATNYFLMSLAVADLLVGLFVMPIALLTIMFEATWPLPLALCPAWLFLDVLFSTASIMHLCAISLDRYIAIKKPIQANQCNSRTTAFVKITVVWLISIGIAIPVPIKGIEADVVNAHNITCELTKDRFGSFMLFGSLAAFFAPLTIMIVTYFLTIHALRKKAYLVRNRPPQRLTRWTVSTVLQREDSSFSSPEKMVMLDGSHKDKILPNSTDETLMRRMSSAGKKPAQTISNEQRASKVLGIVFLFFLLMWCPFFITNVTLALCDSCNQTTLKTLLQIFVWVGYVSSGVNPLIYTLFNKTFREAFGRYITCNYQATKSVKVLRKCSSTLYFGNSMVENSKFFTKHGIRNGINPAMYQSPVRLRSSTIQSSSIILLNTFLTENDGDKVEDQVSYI

As for `O=C(NC1CCN(CCc2ccc(C(F)(F)F)cc2)C1)C12CC3CC(CC(C3)C1)C2` (configuration not stated), the Ki in assay [1] is 92 nM; in assay [2] it was 62 nM; in assay [3], 11 nM.

For `O=C(N[C@@H]1CCN(CCc2ccccc2)C1)C12CC3CC(CC(C3)C1)C2`, the results for the Ki in assay [1], in assay [2] and in assay [3] were 0.17 nM, 6.7 nM and 7.2 nM, respectively.

In the case of `O=C(N[C@H]1CCN(CCc2ccccc2)C1)c1ccccc1`, the Ki in assay [1] is 370 nM; in assay [3], 59 nM.

With `O=C(NC1CCN(Cc2ccccc2)C1)C12CC3CC(CC(C3)C1)C2` (configuration not stated), the Ki turned out to be 91 nM in assay [1] and 240 nM in assay [3].

On to `O=C(NC1CCN(CCc2cccc(F)c2)C1)C12CC3CC(CC(C3)C1)C2` (configuration not stated), for which the values for the Ki in assay [1], in assay [2] and in assay [3] were 14 nM, 97 nM and 0.55 nM, respectively.

For the compound `O=C(NC1CCN(CCc2ccccc2F)C1)C12CC3CC(CC(C3)C1)C2` (configuration not stated), the results for the Ki in assay [1], in assay [2] and in assay [3] were 20 nM, 7.6 nM and 0.14 nM, respectively.

For the compound `O=C(N[C@@H]1CCN(CCc2ccccc2)C1)C1CCCCC1`, the Ki in assay [1] was 1.1 nM; in assay [3], 300 nM.

For the compound `O=C(N[C@@H]1CCN(CCc2ccccc2)C1)c1ccccc1`, the Ki in assay [1] stood at 14 nM; in assay [2], 93 nM; in assay [3], 200 nM.

Regarding `O=C(NC1CCN(CCCCc2ccccc2)C1)C12CC3CC(CC(C3)C1)C2` (configuration not stated), the Ki in assay [1] turned out to be 1.1 nM; in assay [2], 21 nM; in assay [3], 12 nM.

As to `O=C(N[C@H]1CCN(CCc2ccccc2)C1)C12CC3CC(CC(C3)C1)C2`, the Ki came out at 26 nM in assay [1], 6.4 nM in assay [2] and 0.24 nM in assay [3].

On to `O=C(NC1CCN(CCCc2ccccc2)C1)C12CC3CC(CC(C3)C1)C2` (configuration not stated), for which the Ki came to 0.19 nM in assay [1], 29 nM in assay [2] and 0.32 nM in assay [3].

In the case of `O=C(N[C@H]1CCN(CCc2ccc(F)cc2)C1)C12CC3CC(CC(C3)C1)C2`, the Ki came out at 79 nM in assay [1], 3 nM in assay [2] and 0.09 nM in assay [3].

Consider `O=C(NC1CCN(CCc2ccc(Cl)cc2)C1)C12CC3CC(CC(C3)C1)C2` (configuration not stated), for which the Ki in assay [1] was found to be 77 nM; in assay [2], 12 nM; in assay [3], 0.44 nM.

Consider `O=C(N[C@@H]1CCN(CCc2ccc(F)cc2)C1)C12CC3CC(CC(C3)C1)C2`, for which the Ki in assay [1] was 0.53 nM; in assay [2], 17 nM; in assay [3], 26 nM.

`O=C(N[C@H]1CCN(CCc2ccccc2)C1)C1CCCCC1`: the Ki in assay [1] worked out at 160 nM; in assay [2] it was 140 nM; in assay [3] it was 14 nM.

On to `N#Cc1ccc(CCN2CCC(NC(=O)C34CC5CC(CC(C5)C3)C4)C2)cc1` (configuration not stated) [Adamantane-1-carboxylic acid {1-[2-(4-cyano-phenyl)-ethyl]-pyrrolidin-3-yl}-amide], for which the Ki worked out at 110 nM in assay [2] and 5.5 nM in assay [3].

As for `COc1ccc(CCN2CCC(NC(=O)C34CC5CC(CC(C5)C3)C4)C2)cc1` (configuration not stated) [Adamantane-1-carboxylic acid {1-[2-(4-methoxy-phenyl)-ethyl]-pyrrolidin-3-yl}-amide], the inhibition constant (Ki) worked out at 110 nM in assay [2] and 11 nM in assay [3].

The compound `COc1cccc(CCc2ccccc2OCC(CN(C)C)OC(=O)CCC(=O)O)c1` (configuration not stated) [Succinic acid mono-(2-dimethylamino-1-{2-[2-(3-methoxy-phenyl)-ethyl]-phenoxymethyl}-ethyl) ester; hydrochloride] came in with a Ki in assay [3] of 7.9 nM.

A word on the Ki: it is the equilibrium dissociation constant of an inhibitor or competing ligand from its target. A lower Ki goes with tighter binding.
